Reference: ChEMBL document CHEMBL4823251, “Structure-Based Exploration of Selectivity for ATM Inhibitors in Huntington's Disease” (J Med Chem, 2021)
≈ marks a conversion by molar mass, not a printed value.

How the values were obtained:
[1] = species on record: Homo sapiens; test: Selectivity ratio of Ki for full length recombinant GST-tagged VPS34 expressed in baculovirus expression system using PI/PS as substrate incubated for 60 mins in presence of ATP at Km concentration by luminescence assay to Ki for full length recombinant FLAG-tagged human ATM assessed as decrease in p53 S15 phosphorylation using full length myc-tagged p53 as substrate incubated for 30 mins in presence of ATP by ELISA
Outline: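 ADP-Glo luminescence read-out. ATM reaction: 0.75 nM enzyme, 25 nM myc-p53, 10 μM ATP, 30 min at 20 °C, p53 S15 phosphorylation by ELISA. Ki values are means of at least two experiments.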

[2] = Effective efflux ratio of apparent permeability across basolateral to apical over apical to basolateral side in MDCK-MDR1 cells assessed as efflux ratio after 1 hr by LC-MS/MS analysis; type: ADME, cell-based, Canis lupus familiaris; conditions: dog, mdck-mdr1, 1 h
Outline: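 MDCKII MDR1 and wild-type cells seeded at 2 × 10⁵ cells/well in Transwells, cultured 3 days. Test compounds 10 μM in HBSS with 25 mM HEPES pH 7.4, dosed apical or basolateral in duplicate, 1 h at 37 °C. Lucifer yellow monolayer check, wells above 100 nm/s rejected. LC–MS/MS read-out. ER = Papp B>A/A>B. EER = MDR1 ER over wild-type ER.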

[3] = Kinetic solubility of the compound in pH 7.4 PBS buffer incubated for 2 hrs using orbital shaker by LC-UV mass spectrometry; type: physicochemical; conditions: read-out: Kinetic_solubility
Outline: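 Shaken on an orbital shaker for 2 h at room temperature, then filtered. Filtrate analysed by LC-UV with MS confirmation, calibrated against 200 μM and 10 μM DMSO dilutions.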

[4] = target: Phosphatidylinositol 3-kinase catalytic subunit type 3 (Homo sapiens, UniProt Q8NEB9); test: Inhibition of full length recombinant GST-tagged human VPS34 expressed in baculovirus expression system using PI/PS as substrate incubated for 60 mins in presence of ATP at Km concentration by luminescence assay
[5] = Apparent permeability across apical to basolateral side in MDCK-MDR1 cells after 1 hr by LC-MS/MS analysis; type: ADME, cell-based, Canis lupus familiaris; conditions: dog
Outline: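 MDCKII-MDR1 and wild-type cells seeded at 2 × 10⁵ cells/well on Transwells and cultured 3 days. Test compound at 10 μM in HBSS with 25 mM HEPES, pH 7.4, added apical or basolateral in duplicate. Lucifer yellow used as integrity check; wells above 100 nm/s rejected. Sampled after 1 h at 37 °C and quantified by LC–MS/MS. Papp taken from the apical-to-basal direction.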

[6] = Intrinsic clearance in C57Bl/6 mouse pooled liver microsomes at 1 uM measured up to 40 mins in presence of NADPH by LC-MS/MS analysis; type: ADME, Microsome; conditions: read-out: CLH
Outline: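 Reaction started with 1 mM NADPH. Sampled at 0, 5, 10, 20 and 40 min, quenched in acetonitrile with internal standard, and analysed by LC–MS/MS.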

[7] = target: T1, Serine-protein kinase ATM (Homo sapiens, UniProt Q13315); test: Inhibition of ATM in human U2OS cells assessed as reduction in etoposide-stimulated KAP1 phosphorylation incubated for 60 mins by immunoreactivity assay; type: cell-based
Outline: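 U2OS cells plated overnight at 6k cells/well (37 °C, 5% CO₂), then treated with compound titrations (0.3% DMSO) plus 100 μM etoposide for 60 min. Cells fixed in cold methanol and stained for phospho-KAP1 and total KAP1 using IRDye secondaries on a LI-COR Odyssey. IC50 is the mean of at least two experiments.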

[8] = target: T1, Serine-protein kinase ATM; test: Inhibition of full length recombinant FLAG-tagged human ATM assessed as decrease in p53 S15 phosphorylation using full length myc-tagged p53 as substrate incubated for 30 mins in presence of ATP by ELISA
Outline: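 Buffer was 25 mM HEPES pH 7.5 with MgCl₂, MnCl₂, Brij-35, glycerol, BSA and DTT (0.1% DMSO); reaction ran 30 min at 20 °C and was stopped with 70 mM EDTA. Product captured on anti-myc-coated plates and detected with anti-p53 pS15, HRP secondary and TMB, absorbance at 450 nm.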

[9] = target: Serine/threonine-protein kinase ATR (Homo sapiens, UniProt Q13535); test: Inhibition of ATR in human HT-29 cells assessed as reduction in CHK1 phosphorylation incubated for 4 hrs; type: cell-based
Outline: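 HT29 cells seeded at 25k/well overnight, then treated with compound titrations (0.3% DMSO) plus 10 μM gemcitabine for 4 h. Cells fixed in paraformaldehyde, permeabilized with Triton-X, and stained for phospho-Chk1 and total Chk1 using LI-COR IRDye detection. Ratio normalized to DMSO and 30 μM AZ-20 controls. IC50 is the mean of at least two experiments.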

[10] = Aqueous solubility of the compound in pH 7.4; type: physicochemical; conditions: buffer

Chain of Phosphatidylinositol 3-kinase catalytic subunit type 3 (Q8NEB9 whole entry): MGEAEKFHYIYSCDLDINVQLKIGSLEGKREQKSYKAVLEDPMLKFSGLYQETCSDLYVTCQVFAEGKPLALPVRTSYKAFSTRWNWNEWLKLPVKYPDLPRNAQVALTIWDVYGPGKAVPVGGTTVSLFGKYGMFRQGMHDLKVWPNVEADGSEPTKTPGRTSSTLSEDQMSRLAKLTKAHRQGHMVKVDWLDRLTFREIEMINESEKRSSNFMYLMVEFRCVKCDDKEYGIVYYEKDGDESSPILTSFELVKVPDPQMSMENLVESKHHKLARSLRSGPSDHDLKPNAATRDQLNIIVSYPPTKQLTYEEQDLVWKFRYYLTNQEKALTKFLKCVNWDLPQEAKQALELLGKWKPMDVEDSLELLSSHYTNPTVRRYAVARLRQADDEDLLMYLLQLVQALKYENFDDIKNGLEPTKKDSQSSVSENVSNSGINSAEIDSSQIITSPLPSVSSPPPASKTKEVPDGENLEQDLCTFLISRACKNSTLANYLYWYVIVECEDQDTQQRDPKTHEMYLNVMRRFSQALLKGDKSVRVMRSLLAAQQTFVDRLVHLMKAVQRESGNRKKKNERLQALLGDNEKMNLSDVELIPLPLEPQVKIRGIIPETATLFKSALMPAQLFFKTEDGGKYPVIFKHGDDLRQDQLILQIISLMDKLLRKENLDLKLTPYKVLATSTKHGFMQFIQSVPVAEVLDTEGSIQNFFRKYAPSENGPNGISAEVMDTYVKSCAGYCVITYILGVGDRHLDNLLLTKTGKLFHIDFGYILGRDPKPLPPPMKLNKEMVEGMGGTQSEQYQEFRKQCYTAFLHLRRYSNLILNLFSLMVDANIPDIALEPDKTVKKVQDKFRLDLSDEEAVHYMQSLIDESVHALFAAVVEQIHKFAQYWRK
T1 sequence (Q13315 whole entry): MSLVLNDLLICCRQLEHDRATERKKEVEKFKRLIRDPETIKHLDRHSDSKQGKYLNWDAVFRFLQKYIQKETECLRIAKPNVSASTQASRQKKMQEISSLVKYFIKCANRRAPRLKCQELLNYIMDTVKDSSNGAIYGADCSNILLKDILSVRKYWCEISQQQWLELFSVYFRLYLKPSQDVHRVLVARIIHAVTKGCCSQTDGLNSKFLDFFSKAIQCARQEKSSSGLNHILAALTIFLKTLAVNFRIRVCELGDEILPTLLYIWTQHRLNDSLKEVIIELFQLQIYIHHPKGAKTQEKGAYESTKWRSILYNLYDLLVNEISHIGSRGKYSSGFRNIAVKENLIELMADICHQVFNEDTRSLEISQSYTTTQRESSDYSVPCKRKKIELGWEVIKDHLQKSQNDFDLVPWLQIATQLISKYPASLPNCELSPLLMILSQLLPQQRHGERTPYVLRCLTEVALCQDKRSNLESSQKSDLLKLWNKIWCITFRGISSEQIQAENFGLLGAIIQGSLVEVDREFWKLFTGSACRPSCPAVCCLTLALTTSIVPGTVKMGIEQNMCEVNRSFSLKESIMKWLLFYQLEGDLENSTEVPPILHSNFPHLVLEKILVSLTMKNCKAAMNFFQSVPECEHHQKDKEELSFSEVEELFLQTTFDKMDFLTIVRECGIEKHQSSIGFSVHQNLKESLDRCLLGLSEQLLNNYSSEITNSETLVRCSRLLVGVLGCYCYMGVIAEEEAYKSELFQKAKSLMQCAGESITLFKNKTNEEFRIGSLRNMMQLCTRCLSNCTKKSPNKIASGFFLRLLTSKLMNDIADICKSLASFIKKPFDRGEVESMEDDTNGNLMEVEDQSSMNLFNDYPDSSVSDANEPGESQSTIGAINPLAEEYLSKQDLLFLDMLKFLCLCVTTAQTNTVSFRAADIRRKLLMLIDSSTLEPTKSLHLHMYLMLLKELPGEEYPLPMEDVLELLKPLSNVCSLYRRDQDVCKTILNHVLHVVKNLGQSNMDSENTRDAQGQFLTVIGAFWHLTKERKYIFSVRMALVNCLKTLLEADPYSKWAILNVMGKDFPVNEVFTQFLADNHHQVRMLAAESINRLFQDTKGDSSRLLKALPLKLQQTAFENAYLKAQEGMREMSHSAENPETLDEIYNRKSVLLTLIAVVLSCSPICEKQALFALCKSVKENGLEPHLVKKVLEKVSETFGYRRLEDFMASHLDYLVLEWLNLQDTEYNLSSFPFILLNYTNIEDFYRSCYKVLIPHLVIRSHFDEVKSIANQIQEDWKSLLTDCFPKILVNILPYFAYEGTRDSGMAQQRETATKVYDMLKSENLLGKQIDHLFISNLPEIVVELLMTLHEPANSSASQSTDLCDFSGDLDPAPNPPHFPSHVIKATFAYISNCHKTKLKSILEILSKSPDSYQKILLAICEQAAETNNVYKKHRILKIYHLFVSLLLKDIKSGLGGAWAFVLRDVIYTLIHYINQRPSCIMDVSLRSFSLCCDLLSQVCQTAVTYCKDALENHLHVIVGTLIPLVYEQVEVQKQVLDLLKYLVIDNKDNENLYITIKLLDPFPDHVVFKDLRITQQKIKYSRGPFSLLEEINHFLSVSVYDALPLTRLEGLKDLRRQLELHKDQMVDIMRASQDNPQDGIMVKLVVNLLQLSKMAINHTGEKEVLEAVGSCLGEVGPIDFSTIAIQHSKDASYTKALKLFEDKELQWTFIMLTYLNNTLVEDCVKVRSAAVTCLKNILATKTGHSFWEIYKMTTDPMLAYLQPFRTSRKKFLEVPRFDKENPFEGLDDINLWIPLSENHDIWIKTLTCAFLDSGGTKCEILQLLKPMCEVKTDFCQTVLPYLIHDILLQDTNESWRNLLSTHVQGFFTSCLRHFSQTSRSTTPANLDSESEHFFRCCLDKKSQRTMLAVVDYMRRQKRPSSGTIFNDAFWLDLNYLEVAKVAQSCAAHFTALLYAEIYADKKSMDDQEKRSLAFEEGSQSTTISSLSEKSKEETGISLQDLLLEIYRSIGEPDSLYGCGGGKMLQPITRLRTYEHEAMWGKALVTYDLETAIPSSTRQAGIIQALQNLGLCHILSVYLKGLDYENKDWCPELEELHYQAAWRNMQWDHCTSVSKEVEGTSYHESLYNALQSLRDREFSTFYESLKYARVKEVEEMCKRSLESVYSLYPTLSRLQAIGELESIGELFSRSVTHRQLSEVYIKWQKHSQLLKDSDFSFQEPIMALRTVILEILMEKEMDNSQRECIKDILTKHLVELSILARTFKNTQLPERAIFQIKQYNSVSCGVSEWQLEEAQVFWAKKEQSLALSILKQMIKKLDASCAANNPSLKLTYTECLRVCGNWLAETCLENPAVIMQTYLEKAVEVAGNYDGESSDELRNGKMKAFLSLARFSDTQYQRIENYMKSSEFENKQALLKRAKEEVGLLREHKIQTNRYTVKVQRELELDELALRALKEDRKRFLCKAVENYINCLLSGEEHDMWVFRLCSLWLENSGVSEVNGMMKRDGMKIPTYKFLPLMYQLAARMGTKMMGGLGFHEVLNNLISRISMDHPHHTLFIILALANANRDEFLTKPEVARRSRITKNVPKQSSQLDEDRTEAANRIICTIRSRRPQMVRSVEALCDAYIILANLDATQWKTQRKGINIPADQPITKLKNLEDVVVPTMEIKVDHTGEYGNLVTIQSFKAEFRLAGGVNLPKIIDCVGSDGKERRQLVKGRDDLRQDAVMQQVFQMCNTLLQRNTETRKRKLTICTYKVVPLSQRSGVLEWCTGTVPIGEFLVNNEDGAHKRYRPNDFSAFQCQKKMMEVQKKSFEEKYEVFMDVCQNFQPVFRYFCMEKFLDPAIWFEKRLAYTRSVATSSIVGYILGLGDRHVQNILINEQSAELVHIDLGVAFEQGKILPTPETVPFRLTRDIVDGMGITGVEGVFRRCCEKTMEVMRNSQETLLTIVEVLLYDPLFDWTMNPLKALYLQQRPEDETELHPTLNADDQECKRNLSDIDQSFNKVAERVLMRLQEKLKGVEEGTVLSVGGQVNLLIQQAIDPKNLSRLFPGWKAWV

Q: For `O=c1cc(N2CCOCC2)nc(N2CCCCC[C@@H]2Cc2ccccc2)[nH]1`, which Ratio Ki [1] is on record?
A: Its Ratio Ki is 80.

Q: What about the Ratio [2] of the same compound?
A: Its Ratio is 3.1.

Q: And the solubility kinetic at 2 h [3]?
A: The solubility kinetic at 2 h was 48 µg/mL (≈ 130 µM).

Q: What about the Ki [4] of the same compound?
A: The Ki was 8 nM.

Q: And the Papp A→B at 1 h [5]?
A: Its Papp A→B at 1 h is 58.1 ×10⁻⁶ cm/s.

Q: What about the CLint scaled at 1 µM [6] of the same compound?
A: Its CLint scaled at 1 µM is 287 mL/min/kg.

Q: What about the IC50 [7] of the same compound?
A: Its IC50 is 200 nM.

Q: What about the Ki [8] of the same compound?
A: The Ki was 0.1 nM.

Q: With `O=c1cc(N2CCOCC2)cc(N2CCCC[C@@H]2Cc2ccccc2)[nH]1` as the compound, how does the solubility kinetic at 2 h [3] read?
A: The solubility kinetic at 2 h was 59 µg/mL (≈ 167 µM).

Q: And the Ki [4]?
A: The Ki was 170 nM.

Q: What about the IC50 [9] of the same compound?
A: The IC50 was 8000 nM.

Q: For `Oc1cc(N2CCOCC2)nc(N2CCC[C@@H]2Cc2ccccc2)n1`, which Ratio Ki [1] is on record?
A: Its Ratio Ki is 16.

Q: What about the Ratio [2] of the same compound?
A: Its Ratio is 4.5.

Q: And the solubility kinetic at 2 h [3]?
A: Its solubility kinetic at 2 h is 34 µg/mL (≈ 99.9 µM).

Q: And the Ki [4]?
A: Its Ki is 16 nM.

Q: What about the Papp A→B at 1 h [5] of the same compound?
A: Its Papp A→B at 1 h is 77.5 ×10⁻⁶ cm/s.

Q: And the CLint scaled at 1 µM [6]?
A: The CLint scaled at 1 µM was 261 mL/min/kg.

Q: And the IC50 [7]?
A: The IC50 was 500 nM.

Q: And the Ki [8]?
A: Its Ki is 1 nM.

Q: Which Ratio Ki [1] does the source give for `O=c1cc(N2CCOCC2)cc(N2C[C@@H]3C[C@@H]3[C@@H]2Cc2ccccc2)[nH]1` here?
A: The Ratio Ki was 13.

Q: And the Ratio [2]?
A: Its Ratio is 2.9.

Q: What about the solubility kinetic at 2 h [3] of the same compound?
A: Its solubility kinetic at 2 h is 52 µg/mL (≈ 148 µM).

Q: What about the Ki [4] of the same compound?
A: The Ki was 4 nM.

Q: And the Papp A→B at 1 h [5]?
A: Its Papp A→B at 1 h is 81.2 ×10⁻⁶ cm/s.

Q: And the CLint scaled at 1 µM [6]?
A: The CLint scaled at 1 µM was 177 mL/min/kg.

Q: What about the IC50 [7] of the same compound?
A: The IC50 was 150 nM.

Q: And the Ki [8]?
A: Its Ki is 0.3 nM.

Q: With `O=c1cc(N2CCOCC2)cc(N2CCC(F)(F)[C@@H]2Cc2ccccc2)[nH]1` as the compound, how does the Ratio Ki [1] read?
A: Its Ratio Ki is 6.5.

Q: And the Ratio [2]?
A: The Ratio was 2.6.

Q: And the solubility kinetic at 2 h [3]?
A: Its solubility kinetic at 2 h is 65 µg/mL (≈ 173 µM).

Q: And the Ki [4]?
A: The Ki was 39 nM.

Q: What about the Papp A→B at 1 h [5] of the same compound?
A: The Papp A→B at 1 h was 75.2 ×10⁻⁶ cm/s.

Q: What about the CLint scaled at 1 µM [6] of the same compound?
A: The CLint scaled at 1 µM was less than 65 mL/min/kg.

Q: What about the Ki [8] of the same compound?
A: The Ki was 6 nM.

Q: Which results are given for `COc1ccc2c(c1)Cc1cccc(-c3cc(=O)cc(N4CCOCC4)o3)c1S2`?
A: solubility kinetic at 2 h [3]: 11 µg/mL (≈ 27 µM); solubility [10]: 1 µg/mL (≈ 2.45 µM)

Q: Which Ratio Ki [1] does the source give for `O=c1cc(N2CCOCC2)cc(N2CCC[C@@H]2Cc2ccccc2)[nH]1` here?
A: Its Ratio Ki is 1.

Q: And the Ratio [2]?
A: The Ratio was 4.8.

Q: And the solubility kinetic at 2 h [3]?
A: Its solubility kinetic at 2 h is greater than 68 µg/mL.

Q: What about the Ki [4] of the same compound?
A: The Ki was 9 nM.

Q: What about the Papp A→B at 1 h [5] of the same compound?
A: The Papp A→B at 1 h was 59.9 ×10⁻⁶ cm/s.

Q: What about the CLint scaled at 1 µM [6] of the same compound?
A: The CLint scaled at 1 µM was 115 mL/min/kg.

Q: What about the Ki [8] of the same compound?
A: The Ki was 6 nM.
